Experimental findings from publication PMC7841779 (ACS Omega, 2021) are described below.

One data set relates to MDA-MB-231 cells. The data set is described as follows: MTT cell viability assay, MDA-MB-231. The data set is classed as cell-based, human. The conditions noted are these: highest dose 100 μM, compared to unconjugated [Re(CO)3(H2O)3]+. Background: Formazan colour is commonly taken as a measure of viable cells.
The test system of the next data set is 4T1 cells. Kind of data set: MTT cell viability assay, 4T1. The data set is classed as cell-based, mouse. The conditions noted are these: highest dose 100 μM, compared to unconjugated [Re(CO)3(H2O)3]+. In outline:
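4T1 cells were kept in DMEM with 10% FBS and penicillin/streptomycin at 37 °C, 5% CO2, then seeded at 2000 cells/100 μL. Test compound or free [Re(CO)3(H2O)3]+ was applied at 0.1–100 μM for 24 h. Cells were washed 3× with PBS and grown 48 h in DMEM/10% FBS. MTT was added for 4 h, cells were solubilised with SDS, and absorbance was read at 595 nm.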

Another data set concerns the target T1, LHRH receptor (Homo sapiens, UniProt P30968).
T1 sequence (P30968 1-328): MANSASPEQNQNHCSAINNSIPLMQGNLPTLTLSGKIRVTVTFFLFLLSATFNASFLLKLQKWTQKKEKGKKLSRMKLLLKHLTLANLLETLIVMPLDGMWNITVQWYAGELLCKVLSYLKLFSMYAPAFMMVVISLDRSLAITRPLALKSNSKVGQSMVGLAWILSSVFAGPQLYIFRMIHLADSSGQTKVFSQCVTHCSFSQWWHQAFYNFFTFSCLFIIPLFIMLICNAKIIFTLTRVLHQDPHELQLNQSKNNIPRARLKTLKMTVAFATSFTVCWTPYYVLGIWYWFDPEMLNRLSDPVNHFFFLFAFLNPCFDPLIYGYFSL
Kind of data set: LHRH receptor competition assay of 99mTc conjugate, MDA-MB-231. The data set is classed as cell-based. The conditions noted are these: MDA-MB-231 cells, cotreatment with 100 μg LHRH, 1 μCi, 37 °C, γ counter; n = 3. The essentials:
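MDA-MB-231 cells were grown in DMEM with 5 mM L-glutamine, 1% penicillin/streptomycin and 10% FBS at 37 °C, 5% CO2. Cells were seeded at 2 × 10^5 per well and cultured 48 h. 1 μCi (0.037 MBq) of 99mTc-labelled conjugate was added together with 100 μg LHRH and incubated at 37 °C for 15, 30, 60 and 120 min (n = 3). Cells were washed 3× in PBS, trypsinised and γ-counted. Uptake is % of cell counts over total counts, reported as mean ± SEM.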

With “Re-Acdien-LHRH: Acdien-LHRH reacted with equimolar [Re(CO)3(H2O)3]+; nonradioactive rhenium-LHRH conjugate”, the “cytotoxicity at the highest dose” value with MDA-MB-231 cells was “did not induce cytotoxicity”.

As to “Re-Acdien-peg-LHRH: PEGylated Acdien-peg-LHRH chelated with [Re(CO)3(H2O)3]+”, the “cytotoxicity at the highest dose” value with MDA-MB-231 cells and in the data set on 4T1 cells was “did not induce cytotoxicity” throughout.

Consider “^99mTc-Acdien-LHRH: Acdien-LHRH radiolabeled with [99mTc(CO)3]+ from Isolink kit”, for which the “cell uptake with LHRH cotreatment (competition)” value with LHRH receptor was “decrease”.
